From PubChem BioAssay
This is a sample that favours compounds with a hit; in the whole collection about 5.5% have one here.
WT yeast gro inh: growth inhibition of WT yeast, mitochondrial fusion screen | mitochondrial fusion phenotypic screen, WT strain | 190,000 tested, 2.1% active | inhibition, % at 10 µM | AID 1362; in the data active = inhibition above about 58%; tested in S. cerevisiae
RAM inhibit: inhibitors of the yeast RAM network | S. cerevisiae dse1pr::URA3 reporter, 5-FOA growth OD615, 2 d; analog-sensitive cbk1-as2 kinase mutant strain | inhibition, % at 50 µM | 190,000 tested, 1.8% active | AID 868;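 active = inhibition above a set limit, 3 SD over mean compound inhibition, cut at about 8.4% in these data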;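 also: 0% = DMSO-only wells with no growth and 100% = 10 µM 1-NA-PP1 full growth; inhibition rescues growth on 5-FOA so higher OD means more RAM inhibition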
Yeast growth inh: reduces growth of yeast BB579 in restrictive medium. AID 804. S. cerevisiae BB579 growth, OD615, 48 h. 140,000 tested, 0.51% active. inhibition, % at 10 µM;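 active = inhibition above a set limit, 3 SD over the mean compound inhibition, cut at about 44% in these data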
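controls = amphotericin B 10 µg/mL, positive | assay system = DeaD yeast strain BB579 | schedule = 48 h compound exposure at 30 °C after 4 h preincubation | detection = OD615 turbidity measurement | medium = restrictive CSMM-D medium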
KCC2 mod: modulates chloride dependent transport by human KCC2; Q9H2X9; KCC2 cells, thallium flux FluoZin-2 fluorescence; B-score of Tl+ flux slope (higher = more flux/activation; lower = inhibition) at 10 µM; 190,000 tested, 2.2% active; AID 1456;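 active = thallium flux slope and its plate-corrected score both differing from the plate sample mean at a set confidence after two filtering rounds, in either direction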;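 also: slope of fluorescence scaled to starting intensity during 10 to 20 s after thallium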
Target sequence (Q9H2X9 whole entry, looked up): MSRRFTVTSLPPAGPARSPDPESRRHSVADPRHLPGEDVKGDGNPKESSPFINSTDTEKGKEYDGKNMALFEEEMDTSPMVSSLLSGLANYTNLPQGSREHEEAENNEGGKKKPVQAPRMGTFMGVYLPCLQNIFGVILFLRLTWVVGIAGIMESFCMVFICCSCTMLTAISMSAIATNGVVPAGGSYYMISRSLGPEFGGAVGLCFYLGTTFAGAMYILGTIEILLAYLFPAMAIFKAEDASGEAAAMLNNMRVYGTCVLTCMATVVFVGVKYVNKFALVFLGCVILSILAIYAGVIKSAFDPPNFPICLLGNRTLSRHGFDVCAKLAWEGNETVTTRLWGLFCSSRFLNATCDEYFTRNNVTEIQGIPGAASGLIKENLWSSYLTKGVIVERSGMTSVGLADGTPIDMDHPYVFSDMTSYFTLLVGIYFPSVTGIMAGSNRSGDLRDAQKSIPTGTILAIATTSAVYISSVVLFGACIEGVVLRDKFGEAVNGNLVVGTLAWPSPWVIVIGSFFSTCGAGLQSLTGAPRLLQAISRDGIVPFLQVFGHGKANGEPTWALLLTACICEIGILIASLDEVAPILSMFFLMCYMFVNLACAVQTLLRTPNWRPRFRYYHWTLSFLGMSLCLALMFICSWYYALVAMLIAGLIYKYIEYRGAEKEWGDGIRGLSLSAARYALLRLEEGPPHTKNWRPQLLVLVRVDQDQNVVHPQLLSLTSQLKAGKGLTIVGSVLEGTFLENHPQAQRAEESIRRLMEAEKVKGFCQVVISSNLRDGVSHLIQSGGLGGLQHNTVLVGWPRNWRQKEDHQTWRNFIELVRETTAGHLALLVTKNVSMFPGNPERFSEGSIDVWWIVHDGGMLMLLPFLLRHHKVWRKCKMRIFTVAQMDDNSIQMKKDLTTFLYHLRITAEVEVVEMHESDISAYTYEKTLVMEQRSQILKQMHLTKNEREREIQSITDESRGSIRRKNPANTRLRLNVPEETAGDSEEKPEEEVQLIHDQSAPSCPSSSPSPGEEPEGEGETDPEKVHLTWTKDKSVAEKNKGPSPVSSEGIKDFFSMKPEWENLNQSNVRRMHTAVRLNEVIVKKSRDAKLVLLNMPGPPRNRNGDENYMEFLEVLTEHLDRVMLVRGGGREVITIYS
Yeast life ext: yeast lifespan extension. S. cerevisiae growth with nicotinamide, OD615; deaD strain in restrictive glucose medium. inhibition of the nicotinamide effect, % at 10 µM. 130,000 tested, 0.68% active;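 active = inhibition above a set limit, placed 3 SD over the median of all compounds, cut at about 26% in these data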;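 also: 0% = nicotinamide-treated wells and 100% = cells grown without nicotinamide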
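Measured by: optical density (absorbance) at 615 nm; System: modified budding yeast, DeaD strain; Medium: restrictive CSMM-D dextrose medium; Timing: 4 h preincubation then 48 h treatment at 30 °C.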
KCC2 sec1: confirmation of human KCC2 transport modulators; AID 1713; 3,700 tested, 15% active; HEK293-KCC2, thallium flux, FluoZin2 fluorescence; stronger effect = higher value; shares compounds with KCC2 mod; normalised thallium flux (F/F0 slope) at 10 µM;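 active = thallium flux slope above the same plate's solvent-only control mean plus 3 SD; inconclusive = the two replicate wells disagree; inactive = no significant difference from solvent-only control wells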
KCC2 bumet counter: thallium flux persisting under bumetanide in KCC2 cells, counter-screen secondary assay. shares compounds with KCC2 mod. normalized thallium flux at 10 µM. HEK293-KCC2 + bumetanide/ouabain, thallium flux FluoZin2; stronger effect = higher value. 3,700 tested, 49% active;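 active = thallium entry rate above the same plate's blocked-transporter control wells by more than 3 SD; inconclusive = the two repeat wells disagree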;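 also: raw slope of fluorescence over initial fluorescence between 10 and 20 s after thallium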
KCC2 sec2: KCC2 (human) modulation, second secondary assay; shares compounds with KCC2 mod; HEK293-KCC2, thallium flux FluoZin2 fluorescence; actives lie on both sides; F/F0 rise rate, 10–20 s post-thallium; normalized thallium flux at 10 µM; 3,700 tested, 23% active;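 active = thallium flux slope more than 3 SD above or below the plate's solvent-only control mean, mostly below; inconclusive = the two repeat wells disagreed; inactive = no significant shift from solvent-only controls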;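 also: raw slope with 0.1% DMSO as baseline and bumetanide as block control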
HEK293 Tl flux: acts in parental HEK cells, KCC2 counter-screen; shares compounds with KCC2 mod; HEK293 parental cells, thallium flux FluoZin2, ouabain; baseline-ratio fluorescence slope, 10–20 s after thallium; thallium flux rate (normalised fluorescence) at 10 µM; 3,700 tested, 46% active; AID 1716;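 active = thallium flux rate significantly above the same plate's solvent-only control wells, beyond their mean plus 3 SD; inconclusive = the two replicate wells gave conflicting results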
KCC2 ouabain: confirmation of human KCC2 modulators with ouabain; shares compounds with KCC2 mod; HEK293-KCC2, thallium flux FluoZin2 fluorescence; bidirectional: low = inhibitor, high = activator; raw Tl+ flux slope (below DMSO = inhibition, above = activation) at 10 µM; 3,700 tested, 48% active; AID 1717;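 active = thallium flux slope beyond 3 SD from same-plate DMSO control mean in most replicates, usually higher, sometimes lower; inconclusive = repeat tests gave conflicting results; inactive = no significant difference from controls in most replicates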;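 also: slope of initial-normalized fluorescence between seconds 10 and 20 after thallium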
HEK293 Tl flux2: acts in parental HEK cells, second KCC2 counter-screen. shares compounds with KCC2 mod. thallium flux slope at 10 µM. 3,700 tested, 33% active. HEK293 parental, thallium flux FluoZin-2 fluorescence slope. AID 1718;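 active = thallium flux slope above the same plate's solvent-control mean plus 3 SD in both duplicate wells; inconclusive = duplicate wells that disagreed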;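 also: run without ouabain in cells lacking the KCC2 cotransporter; slope of fluorescence scaled to its starting value between 10 and 20 s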
An asterisk follows results filed as active; ? = inconclusive; . = no result given.

SMILES | WT yeast gro inh | RAM inhibit | Yeast growth inh | KCC2 mod | Yeast life ext | KCC2 sec1 | KCC2 bumet counter | KCC2 sec2 | HEK293 Tl flux | KCC2 ouabain | HEK293 Tl flux2
COc1ccc(CN(C(=O)c2cc3ccccc3oc2=O)C2CCCC2)cc1 | 5 | 0 | -30 | -5.1* | . | 0.0077 | 0.0043 | 0.031 | ? | ? | 0.011
Cc1ccc(NC(=O)COC(=O)CCC(=O)c2cccs2)c(C)c1 | 6 | 4 | . | -0.39 | . | . | . | . | . | . | .
O=C(O)c1cccc(N/N=C/c2cc(Br)cc(Br)c2O)c1 | -18 | 7 | -41 | -3.3 | 2 | . | . | . | . | . | .
COC(=O)c1ccc(Nc2c([N+](=O)[O-])c(=O)oc3ccccc23)cc1 | . | . | . | -4.5* | . | 0.0085 | ? | 0.029 | ? | 0.027* | ?
Fc1ccc(-c2nn3c(C4COc5ccccc5O4)nnc3s2)cc1 (stereo not drawn) | 16 | 3 | -13 | -4.5* | -10 | 0.0055 | 0.0045 | 0.03 | 0.0079 | 0.019 | 0.011
O=C(Nc1ccc(Br)cc1F)c1sccc1-n1cccc1 | -15 | 5 | -5 | -1.2 | -27 | 0.0078 | 0.0048 | 0.033 | 0.0082 | 0.02 | 0.011
Cc1ccc(-c2n[nH]c(=S)n2/N=C/c2sccc2C)cc1 | . | . | . | 19* | . | 0.018 | 0.021* | 0.034 | 0.015* | 0.025* | 0.017*
COc1ccc(OC)c(C(=O)COC(=O)c2ccccc2O)c1 | 18 | 8.7* | 0 | . | -19 | 0.0063 | 0.0059 | 0.028 | 0.0064 | 0.023* | ?
Cc1ccc(N2CC(C(=O)O)CC2=O)cc1 (stereo not drawn) | 2 | 1 | . | -0.41 | . | . | . | . | . | . | .
N#C/C(=C(O)\C=C\c1ccccc1)c1nc2ccccc2[nH]1 | . | . | . | 6.6* | . | 0.0058 | 0.0049 | ? | 0.0076 | 0.019 | 0.01
CN(CCO)c1cc(Sc2nc3ccccc3s2)c2nonc2c1[N+](=O)[O-] | 6 | 1 | -48 | . | -22 | 0.006 | 0.015* | 0.033 | 0.014* | ? | 0.017*
Cc1cc(OC2CCCCC2)nc(-c2ccccc2O)n1 | 32 | 2 | -22 | . | -6 | . | . | . | . | . | .
COC(=O)N/N=C/c1c(C)cc(C)cc1C | 6 | 2 | -27 | -5.3* | -2 | 0.01 | 0.0058 | 0.033 | 0.0075 | 0.024 | 0.011
COCCn1nnnc1SCC(=O)Nc1ccc2c(c1)OCO2 | -10 | 2 | . | -0.0094 | . | . | . | . | . | . | .
CC(C)Cn1cc(C(=O)N2CCN(c3ccccn3)CC2)c2c3ccccc3n(C)c2c1=O | 5 | 1 | -17 | . | -11 | 0.009 | 0.0059 | 0.03 | 0.0068 | 0.034 | 0.01
CCSc1nc2c(sc3ccccc32)c(=O)n1C(C)C | 58 | 7 | -45 | 24* | -14 | 0.038* | 0.12* | 0.042* | 0.055* | 0.054* | 0.021*
CC(C)(CC(=O)O)CC(=O)Nc1ccc(Oc2ccc(C(C)(C)C)cc2)nc1 | . | . | . | 4.8* | . | 0.0056 | 0.0044 | 0.03 | 0.0072 | 0.019 | 0.0098
Cc1ccc(/C=N/N2CCN(c3ccccn3)CC2)o1 | . | . | . | -0.061 | . | . | . | . | . | . | .
Cn1c(Sc2ccc(C(F)(F)F)cc2[N+](=O)[O-])nnc1-c1ccccc1 | 4 | -1 | -7 | -5.3* | -9 | 0.0076 | 0.0063 | 0.034 | 0.0045 | 0.019 | 0.011
Cc1ccc(-c2n[nH]c(=S)c3ccccc23)cc1 | -18 | 0 | . | 8.9* | . | 0.0092 | 0.025* | 0.029 | 0.0097* | ? | 0.0095
CO/N=C(\Cn1ncc(N2CCCC2)c(Cl)c1=O)c1ccc(Cl)cc1 | 4 | 2 | -34 | -1.4 | 10 | . | . | . | . | . | .
CC1CCCC(NC(=O)COC(=O)CN2C(=O)C3CCCCC3C2=O)C1C (stereo not drawn) | -3 | 0 | -21 | 0.98 | 0 | . | . | . | . | . | .
C/C(=N/NC(=O)CNC(=O)c1ccccn1)c1ccccc1 | 13 | 1 | -21 | 0.37 | 0 | . | . | . | . | . | .
Cc1cc(Sc2nc(NC(C)C)nc(NC(C)C)n2)nc(Cl)n1 | 12 | 1 | . | 0.039 | . | . | . | . | . | . | .
CCSc1nc2c(c(=O)[nH]c(=O)n2C)n1C/C=C(/C)Cl | 4 | 0 | 13 | 7* | -11 | 0.0088 | 0.0066 | 0.033 | 0.007 | 0.02 | 0.01
SMILES | WT yeast gro inh | RAM inhibit | Yeast growth inh | KCC2 mod | Yeast life ext | KCC2 sec1 | KCC2 bumet counter | KCC2 sec2 | HEK293 Tl flux | KCC2 ouabain | HEK293 Tl flux2
COc1cc(NC(=O)Cn2ncc(Cl)c(Cl)c2=O)c(C)cc1[N+](=O)[O-] | -2 | 0 | . | -5.1* | . | 0.0083 | 0.0054 | 0.033 | 0.0059* | 0.017* | 0.01
O=c1c(-c2ccc(O)cc2)coc2cc(O)cc(O)c12 | . | . | . | -0.81 | . | . | . | . | . | . | .
CC(C)COc1nc2ccccc2nc1C(C#N)C(=O)NC1CCCCC1 (stereo not drawn) | 5 | 4 | -1 | . | -10 | 0.0093 | 0.0058 | 0.03 | 0.0073 | 0.018 | 0.012
Cc1ccc(-n2c(=S)[nH]c3c(oc4ccccc43)c2=O)cc1C | 4 | 5 | -22 | 5.7* | 0 | 0.017* | 0.04* | 0.03 | 0.018* | 0.029* | 0.012*
O=C(CC(=O)Nc1ccccn1)Nc1ccccn1 | -13 | 1 | 2 | . | -8 | . | . | . | . | . | .
CCOc1ccc(NC(=O)CN2CC(c3ccccc3)CC2=O)cc1 (stereo not drawn) | 0 | 1 | 6 | -2.8* | -6 | 0.01 | 0.0067 | 0.031 | 0.0077 | 0.074 | 0.011
O=C(CN1CCN(S(=O)(=O)c2ccc(Cl)cc2)CC1)Nc1ccc2c(c1)CCC2 | 33 | 0 | 12 | -0.59 | -4 | 0.0054 | 0.005 | 0.028 | 0.0077 | 0.018 | 0.011
O=C(C1=C[C@@H]2[C@H]3C(=O)N(c4ccccc4)C(=O)[C@H]3[C@@H](C(=O)c3ccc(Cl)cc3)N2C=C1)c1ccccc1 | 0 | 2 | -25 | 0.98 | 1 | . | . | . | . | . | .
O=C(NCc1nc(-c2ccccc2)cs1)c1ccccc1 | 10 | 0 | . | -4.3* | . | 0.0068 | ? | 0.022* | 0.0076 | ? | 0.011
O=C1CC(O)(C(F)F)Oc2ccc3ccccc3c21 (stereo not drawn) | 37 | 2 | -42 | 2.7 | -18 | . | . | . | . | . | .
